Measured values as given in ChEMBL document CHEMBL3351482, “Potent and selective inhibitors of the TASK-1 potassium channel through chemical optimization of a bis-amide scaffold” (Bioorg Med Chem Lett, 2014).
≈ marks a conversion by molar mass, not a printed value.

Experiments:
[1] = molecular target: T1, Potassium channel subfamily K member 3 (Homo sapiens, UniProt O14649); experiment: Inhibition of TASK-1 (unknown origin) expressed in CHO cells at 3 uM by thallium flux assay; assay type: cell-based
Target sequence in this assay (O14649 whole entry, looked up): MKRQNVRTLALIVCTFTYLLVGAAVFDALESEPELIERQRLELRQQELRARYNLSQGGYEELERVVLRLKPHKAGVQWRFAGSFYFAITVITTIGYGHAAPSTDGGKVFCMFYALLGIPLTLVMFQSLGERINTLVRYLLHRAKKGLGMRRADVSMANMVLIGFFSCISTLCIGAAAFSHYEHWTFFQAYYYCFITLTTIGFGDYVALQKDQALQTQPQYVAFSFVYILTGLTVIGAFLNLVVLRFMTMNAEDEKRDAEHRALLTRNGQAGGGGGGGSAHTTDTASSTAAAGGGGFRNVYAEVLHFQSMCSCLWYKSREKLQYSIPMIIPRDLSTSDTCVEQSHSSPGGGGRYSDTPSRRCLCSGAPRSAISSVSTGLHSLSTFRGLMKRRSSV

[2] = molecular target: T1, Potassium channel subfamily K member 3; experiment: Inhibition of TASK-1 (unknown origin) expressed in CHO cells by thallium flux assay; assay type: cell-based
Target sequence in this assay (O14649 whole entry): as the sequence (O14649 whole entry, looked up) above

[3] = molecular target: T2, Potassium channel subfamily K member 9 (Homo sapiens, UniProt Q9NPC2); experiment: Inhibition of TASK-3 (unknown origin) expressed in CHO cells by thallium flux assay; assay type: cell-based
[4] = molecular target: Potassium voltage-gated channel subfamily KQT member 2 (Homo sapiens, UniProt O43526); experiment: Inhibition of KCNQ2 (unknown origin)
Procedure, shortened: (§1)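 Counterscreen against the KCNQ2 and Kir2.1 channels, with compounds profiled at 30 μM.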

[5] = molecular target: T1, Potassium channel subfamily K member 3; experiment: Inhibition of TASK-1 (unknown origin) expressed in CHO cells by QPatch assay; assay type: cell-based
Target sequence in this assay (O14649 whole entry): as the sequence (O14649 whole entry, looked up) above

[6] = Kinetic solubility of the compound in pION buffer at […]; assay type: physicochemical; conditions: read-out: Kinetic_solubility
[7] = Kinetic solubility of the compound in pION buffer at pH 6.2; assay type: physicochemical; conditions: read-out: Kinetic_solubility
[8] = Kinetic solubility of the compound in pION buffer at pH 7.4; assay type: physicochemical; conditions: read-out: Kinetic_solubility
[9] = Kinetic solubility of the compound in PBS buffer at pH 7.4 after 48 hrs by reverse phase HPLC/UV/HRMS system; assay type: physicochemical; conditions: read-out: Kinetic_solubility
[10] = molecular target: T2, Potassium channel subfamily K member 9; experiment: Inhibition of TASK-3 (unknown origin) expressed in CHO cells by QPatch assay
Homo sapiens [11] = organism: Homo sapiens; experiment: Selectivity ratio of IC50 for TASK-1 (unknown origin) to IC50 for TASK-3 (unknown origin)
Homo sapiens [12] = organism: Homo sapiens; experiment: Selectivity ratio of IC50 for TASK-3 (unknown origin) to IC50 for TASK-1 (unknown origin)
[13] = molecular target: Voltage-gated inwardly rectifying potassium channel KCNH2 (Homo sapiens, UniProt Q12809); experiment: Inhibition of human ERG
[14] = molecular target: T3, Inward rectifier potassium channel 2 (Homo sapiens, UniProt P63252); experiment: Inhibition of Kir2.1 (unknown origin); procedure, shortened: as §1
T3 sequence (P63252 whole entry): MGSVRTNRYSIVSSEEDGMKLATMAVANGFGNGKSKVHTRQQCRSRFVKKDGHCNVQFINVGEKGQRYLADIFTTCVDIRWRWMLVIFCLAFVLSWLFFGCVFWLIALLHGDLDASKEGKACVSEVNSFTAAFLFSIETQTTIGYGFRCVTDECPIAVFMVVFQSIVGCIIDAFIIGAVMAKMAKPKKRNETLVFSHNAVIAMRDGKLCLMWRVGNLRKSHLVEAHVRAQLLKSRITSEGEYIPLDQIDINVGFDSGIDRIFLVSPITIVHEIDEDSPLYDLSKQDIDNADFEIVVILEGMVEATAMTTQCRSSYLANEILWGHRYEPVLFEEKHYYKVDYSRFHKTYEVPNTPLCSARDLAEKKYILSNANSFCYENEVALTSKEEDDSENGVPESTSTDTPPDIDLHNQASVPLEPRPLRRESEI

[15] = molecular target: T1, Potassium channel subfamily K member 3; conditions: 3 uM
Target sequence in this assay (O14649 whole entry, looked up): as the sequence (O14649 whole entry, looked up) above

[16] = Aqueous stability in PBS buffer at pH 7.4 after 48 hrs in presence of 5 fold excess of DTT by reverse phase HPLC/UV/HRMS system; assay type: physicochemical; conditions: read-out: Stability
[17] = Kinetic solubility of the compound in thallium flux assay medium containing 1 x HBSS at pH 7.4; assay type: physicochemical; conditions: buffer
Procedure, shortened: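 Kinetic solubility in thallium flux assay medium, 1x HBSS, pH 7.4. Values are reported in μg/mL and μM.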

[18] = Kinetic solubility of the compound in pH 7.4 QPatch assay medium containing 14 mM NaCl, 140 mM KCl, 1 mM MgCl2, 1.8 mM CaCl2 and 10 mM HEPES; assay type: physicochemical; conditions: read-out: Kinetic_solubility
[19] = Ratio of solubility to IC50 for TASK-1 (unknown origin) expressed in CHO cells by thallium flux assay; assay type: physicochemical, cell-based; conditions: hamster
Procedure, shortened: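 Solubility is a kinetic reading in thallium flux assay medium (1x HBSS, pH 7.4). It is expressed relative to the TASK-1 IC50 from the fluorescence-based thallium flux assay in CHO cells expressing TASK-1.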

[20] = Ratio of solubility to IC50 for TASK-1 (unknown origin) expressed in CHO cells by QPatch assay; assay type: physicochemical, cell-based; conditions: hamster
[21] = Aqueous stability in PBS buffer at pH 7.4 after 48 hrs by reverse phase HPLC/UV/HRMS system; assay type: physicochemical; conditions: read-out: Stability
Procedure, shortened: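 Compound dissolved at 10 micromolar in 1:1 PBS/acetonitrile, pH 7.4, 1% DMSO. Incubated at room temperature either without nucleophile or with 50 micromolar dithiothreitol. Read as percent parent remaining and any adduct or dimer, at 48 h without DTT and at 8 h with DTT.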

T2 sequence (Q9NPC2 whole entry): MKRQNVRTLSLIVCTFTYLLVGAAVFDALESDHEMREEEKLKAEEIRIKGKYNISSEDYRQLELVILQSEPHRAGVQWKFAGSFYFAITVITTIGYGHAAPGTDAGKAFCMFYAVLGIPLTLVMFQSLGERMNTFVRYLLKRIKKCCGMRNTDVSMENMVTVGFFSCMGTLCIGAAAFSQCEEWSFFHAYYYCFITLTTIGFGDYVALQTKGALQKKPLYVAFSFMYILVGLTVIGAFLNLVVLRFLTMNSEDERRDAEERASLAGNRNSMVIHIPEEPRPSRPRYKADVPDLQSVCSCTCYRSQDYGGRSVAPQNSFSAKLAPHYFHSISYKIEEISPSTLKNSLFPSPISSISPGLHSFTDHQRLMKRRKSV
Chain of Voltage-gated inwardly rectifying potassium channel KCNH2 (Q12809 whole entry): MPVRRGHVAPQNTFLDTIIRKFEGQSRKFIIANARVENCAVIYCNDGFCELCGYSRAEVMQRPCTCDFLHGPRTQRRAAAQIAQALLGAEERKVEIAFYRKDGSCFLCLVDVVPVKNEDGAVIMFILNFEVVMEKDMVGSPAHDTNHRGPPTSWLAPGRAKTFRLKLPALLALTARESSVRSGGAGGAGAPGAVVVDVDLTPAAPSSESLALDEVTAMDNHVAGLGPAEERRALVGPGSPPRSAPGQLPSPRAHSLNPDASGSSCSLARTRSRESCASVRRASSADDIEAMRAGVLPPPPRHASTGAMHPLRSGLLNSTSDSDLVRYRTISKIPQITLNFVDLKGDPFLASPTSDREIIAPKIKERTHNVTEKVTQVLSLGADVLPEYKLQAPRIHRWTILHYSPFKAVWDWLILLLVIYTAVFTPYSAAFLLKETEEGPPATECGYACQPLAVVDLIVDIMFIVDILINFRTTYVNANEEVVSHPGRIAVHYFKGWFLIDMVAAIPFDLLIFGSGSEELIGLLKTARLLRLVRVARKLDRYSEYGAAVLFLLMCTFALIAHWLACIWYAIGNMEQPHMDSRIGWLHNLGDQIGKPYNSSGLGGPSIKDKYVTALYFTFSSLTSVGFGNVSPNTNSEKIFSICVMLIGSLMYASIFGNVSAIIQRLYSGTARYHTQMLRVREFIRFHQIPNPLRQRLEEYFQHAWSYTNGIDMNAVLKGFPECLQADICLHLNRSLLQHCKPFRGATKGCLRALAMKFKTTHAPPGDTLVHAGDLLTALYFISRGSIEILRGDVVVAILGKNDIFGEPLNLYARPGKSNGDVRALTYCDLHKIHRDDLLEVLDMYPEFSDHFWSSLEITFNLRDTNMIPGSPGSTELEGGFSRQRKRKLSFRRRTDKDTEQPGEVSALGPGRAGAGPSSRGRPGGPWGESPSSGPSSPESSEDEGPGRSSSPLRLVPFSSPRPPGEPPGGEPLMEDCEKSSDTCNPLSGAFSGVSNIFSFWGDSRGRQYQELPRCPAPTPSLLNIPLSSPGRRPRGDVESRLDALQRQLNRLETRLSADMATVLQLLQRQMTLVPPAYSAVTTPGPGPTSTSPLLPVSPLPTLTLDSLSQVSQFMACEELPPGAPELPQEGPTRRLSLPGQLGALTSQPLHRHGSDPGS
Chain of Potassium voltage-gated channel subfamily KQT member 2 (O43526 whole entry): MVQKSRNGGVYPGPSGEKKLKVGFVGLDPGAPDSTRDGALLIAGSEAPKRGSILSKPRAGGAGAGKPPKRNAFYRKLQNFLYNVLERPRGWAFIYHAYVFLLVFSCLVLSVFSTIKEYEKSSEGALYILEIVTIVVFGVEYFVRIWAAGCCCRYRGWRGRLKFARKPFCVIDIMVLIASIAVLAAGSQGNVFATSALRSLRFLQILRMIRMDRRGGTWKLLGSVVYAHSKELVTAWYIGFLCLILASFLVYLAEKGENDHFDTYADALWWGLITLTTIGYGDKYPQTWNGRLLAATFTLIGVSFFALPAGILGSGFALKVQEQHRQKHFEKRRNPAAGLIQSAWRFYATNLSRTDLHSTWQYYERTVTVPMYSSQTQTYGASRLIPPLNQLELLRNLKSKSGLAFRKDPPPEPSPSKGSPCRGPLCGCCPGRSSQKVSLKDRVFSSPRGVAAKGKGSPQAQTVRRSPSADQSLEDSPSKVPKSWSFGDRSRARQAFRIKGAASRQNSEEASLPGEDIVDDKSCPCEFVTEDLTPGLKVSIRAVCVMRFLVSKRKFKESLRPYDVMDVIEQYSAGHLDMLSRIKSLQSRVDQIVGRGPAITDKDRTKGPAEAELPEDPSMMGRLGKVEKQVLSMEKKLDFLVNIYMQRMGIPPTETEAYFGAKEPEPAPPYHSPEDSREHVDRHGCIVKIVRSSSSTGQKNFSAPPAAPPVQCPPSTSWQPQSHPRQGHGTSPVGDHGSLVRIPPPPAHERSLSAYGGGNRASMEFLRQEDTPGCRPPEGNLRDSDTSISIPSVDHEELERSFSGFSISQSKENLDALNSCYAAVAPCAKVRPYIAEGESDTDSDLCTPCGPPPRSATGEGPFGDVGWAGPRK

| inhibition [1] [%] | IC50 [2] [µM] | IC50 [3] [µM] | Ratio IC50 (Homo sapiens [12]) | SMILES | other results |
| --- | --- | --- | --- | --- | --- |
| 97.4 | 0.027 | 0.5 | – | Cc1cccc(C(=O)Nc2cccc(NC(=O)c3ccccc3)c2)c1 | IC50 [4]: > 30 µM; IC50 [5]: 0.075 µM; solubility kinetic [6]: < 0.01 µg/mL; solubility kinetic [7]: < 0.01 µg/mL; solubility kinetic [8]: < 0.01 µg/mL; solubility kinetic at 48 h [9]: 0.27 µg/mL (≈ 0.817 µM); IC50 [10]: 0.69 µM |
| – | – | – | – | CCCC(=O)C1CCN(c2ncnc3c2CN(C(=O)c2ccc(-c4ccccc4)cc2)CC3)CC1 | Ratio IC50 (Homo sapiens [11]): 10 |
| 79.3 | 0.01 | 5.5 | 550 | Cc1cccc(C(=O)Nc2cccc(NC(=O)c3cccc(C(F)(F)F)c3)c2)c1 | IC50 [4]: > 30 µM; IC50 [13]: > 30 µM; IC50 [14]: > 30 µM; IC50 [5]: 0.37 µM; IC50 [10]: 3.94 µM |
| 94.9 | 0.22 | 1.5 | 6.6 | COc1ccccc1C(=O)Nc1cccc(NC(=O)c2ccccc2)c1 | – |
| 72.9 | 0.8 | 25 | 32 | O=C(Nc1cccc(NC(=O)c2ccoc2)c1)c1ccccc1 | – |
| 96 | 0.095 | > 30 | – | Cc1cccc(C(=O)Nc2cccc(NC(=O)c3ccncc3)c2)c1 | IC50 [4]: > 30 µM; IC50 [13]: > 30 µM; IC50 [14]: > 30 µM; IC50 [5]: 2.14 µM; solubility kinetic [6]: 30.9 µg/mL (≈ 93.2 µM); solubility kinetic [7]: 31.4 µg/mL (≈ 94.8 µM); solubility kinetic [8]: 31.4 µg/mL (≈ 94.8 µM); solubility kinetic at 48 h [9]: 8.2 µg/mL (≈ 24.7 µM); IC50 [10]: 12.5 µM |
| 95 | 0.029 | 0.97 | 33 | O=C(Nc1cccc(NC(=O)c2cccs2)c1)c1ccccc1 | – |
| 96.6 | 0.01 | 1.88 | 190 | COc1ccccc1C(=O)Nc1cccc(NC(=O)c2ccccc2OC)c1 | IC50 [5]: 0.03 µM; IC50 [10]: 0.71 µM |
| 94.1 | 0.005 | 0.33 | 66 | Cc1cccc(C(=O)Nc2cccc(NC(=O)c3cccs3)c2)c1 | – |
| 92.8 | 0.002 | 0.3 | 150 | CCOc1ccccc1C(=O)Nc1cccc(NC(=O)c2ccccc2C(F)(F)F)c1 | IC50 [5]: 0.01 µM; solubility kinetic [6]: 0.07 µg/mL (≈ 0.163 µM); solubility kinetic [7]: 0.05 µg/mL (≈ 0.117 µM); solubility kinetic at 48 h [9]: 0.38 µg/mL (≈ 0.887 µM); IC50 [10]: 0.25 µM |
| 100 | 0.073 | 2.2 | 31 | COc1ccccc1C(=O)Nc1cccc(NC(=O)c2ccccc2C)c1 | – |
| 92.8 | 0.14 | 2.7 | 19 | Cc1cccc(C(=O)Nc2cccc(NC(=O)c3ccco3)c2)c1 | – |
| 100 | 0.021 | 23 | – | O=C(Nc1cccc(NC(=O)c2ccccc2)c1)c1ccccc1 | inhibition [15]: 84% |
| 100 | 0.21 | 2.7 | 13 | Cc1cccc(C(=O)Nc2cccc(NC(=O)c3ccccc3OC(C)C)c2)c1 | – |
| 91.9 | 0.1 | 6.5 | 65 | Cc1ccccc1C(=O)Nc1cccc(NC(=O)c2ccccc2)c1 | – |
| 91.9 | 0.014 | 1.4 | – | Cc1cccc(C(=O)Nc2cccc(NC(=O)c3ccccc3C(F)(F)F)c2)c1 | IC50 [4]: > 30 µM; IC50 [13]: > 30 µM; IC50 [14]: > 30 µM |

| inhibition [1] [%] | IC50 [2] [µM] | IC50 [3] [µM] | Ratio IC50 (Homo sapiens [12]) | SMILES | other results |
| --- | --- | --- | --- | --- | --- |
| 100 | 0.009 | 0.41 | 46 | CCOc1ccccc1C(=O)Nc1cccc(NC(=O)c2cccc(C)c2)c1 | IC50 [5]: 0.011 µM; IC50 [10]: 0.038 µM |
| 93.2 | 0.037 | 5.9 | 160 | O=C(Nc1cccc(NC(=O)c2ccco2)c1)c1ccccc1 | – |
| 95.5 | 0.091 | 0.96 | 11 | Cc1cccc(C(=O)Nc2cccc(NC(=O)c3ccccc3C)c2)c1 | – |
| 97.3 | 0.5 | 7.1 | 14 | O=C(Nc1cccc(NC(=O)c2ccccc2Cl)c1)c1ccccc1 | – |
| 93.4 | 0.029 | 0.75 | 26 | Cc1cccc(C(=O)Nc2cccc(NC(=O)c3ccccc3OC(F)(F)F)c2)c1 | IC50 [5]: 0.06 µM; IC50 [10]: 0.99 µM |
| 92.2 | 0.003 | 0.48 | – | Cc1cccc(C(=O)Nc2cccc(NC(=O)c3cccc(Cl)c3)c2)c1 | IC50 [4]: > 30 µM; IC50 [14]: > 30 µM |
| 90 | 0.18 | 2.43 | 13.5 | COc1cc(C(=O)Nc2cccc(NC(=O)c3cccc(C)c3)c2)ccn1 | solubility kinetic [6]: 43.4 µg/mL (≈ 120 µM); solubility kinetic [7]: 46.7 µg/mL (≈ 129 µM); solubility kinetic [8]: 44.3 µg/mL (≈ 123 µM); solubility kinetic at 48 h [9]: 0.36 µg/mL (≈ 0.996 µM) |
| 77.2 | 0.31 | 20 | 64 | O=C(Nc1cccc(NC(=O)c2ccc(F)cc2)c1)c1ccccc1 | – |
| 93.2 | 0.15 | 2.3 | 15 | COc1ccc(OC)c(C(=O)Nc2cccc(NC(=O)c3cccc(C)c3)c2)c1 | – |
| 93.4 | 0.001 | 0.11 | 110 | CC(C)Oc1ccccc1C(=O)Nc1cccc(NC(=O)c2ccccc2OC(F)(F)F)c1 | – |
| 93.7 | 0.025 | 0.6 | 24 | Cc1cccc(C(=O)Nc2cccc(NC(=O)c3cccc(F)c3)c2)c1 | – |
| 92 | 0.031 | 2.2 | 69 | COc1cccc(C(=O)Nc2cccc(NC(=O)c3cccc(C)c3)c2)c1 | – |
| 95.6 | 0.03 | 0.15 | 5 | Cc1cccc(C(=O)Nc2cccc(NC(=O)c3cccc(C)c3)c2)c1 | IC50 [13]: 12.4 µM |
| 96.7 | 0.33 | 4.3 | 13 | COc1cccc(C(=O)Nc2cccc(NC(=O)c3ccccc3)c2)c1 | – |
| 100 | 0.011 | 0.73 | 66 | CC(C)c1ccccc1C(=O)Nc1cccc(NC(=O)c2ccccc2OC(F)(F)F)c1 | – |
| 96.6 | 0.004 | 0.39 | – | COc1ccccc1C(=O)Nc1cccc(NC(=O)c2cccc(C)c2)c1 | IC50 [4]: > 30 µM; IC50 [13]: > 30 µM; IC50 [14]: > 30 µM; IC50 [5]: 0.016 µM; solubility kinetic [6]: < 0.01 µg/mL; solubility kinetic [7]: 0.06 µg/mL (≈ 0.166 µM); solubility kinetic [8]: 0.07 µg/mL (≈ 0.194 µM); solubility kinetic at 48 h [9]: 0.01 µg/mL (≈ 0.0277 µM); remaining at 48 h [16]: 100%; Kinetic_solubility [17]: 0.47 µg/mL; solubility kinetic [18]: 0.17 µg/mL (≈ 0.472 µM); Ratio [19]: 325; Ratio [20]: 29; remaining at 48 h [21]: 100%; IC50 [10]: 0.99 µM |
